Test results: article PMC5965259 (Journal of medicinal chemistry, 2018)

Key:
[1] = tested on: bloodstream form T. brucei Lister 427; experiment: ATP–bioluminescence-based bloodstream form T. brucei cell viability assay; conditions: Trypanosoma brucei, 48 h, read-out: Tb427 EC50
[2] = target: T1, human AdoMetDC (Homo sapiens, UniProt P17707); experiment: RapidFire–MS-based AdoMetDC enzyme activity assay; format: biochemical; conditions: read-out: Hs IC50; pH 7.2; mean, triplicate, 95% CI in parentheses
T1 sequence (P17707 1-334): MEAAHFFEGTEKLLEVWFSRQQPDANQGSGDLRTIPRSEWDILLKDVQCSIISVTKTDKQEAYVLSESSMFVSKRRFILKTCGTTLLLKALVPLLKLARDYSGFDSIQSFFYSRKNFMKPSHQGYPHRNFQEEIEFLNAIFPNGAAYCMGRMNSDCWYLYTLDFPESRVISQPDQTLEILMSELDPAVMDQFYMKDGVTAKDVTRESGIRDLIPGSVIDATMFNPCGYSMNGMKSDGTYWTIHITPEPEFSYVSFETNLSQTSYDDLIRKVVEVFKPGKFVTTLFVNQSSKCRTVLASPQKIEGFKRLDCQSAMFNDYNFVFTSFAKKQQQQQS

[3] = tested on: T. brucei AdoMetDC/prozyme; experiment: biochemical; conditions: pH 7.2; human vs T. brucei AdoMetDC
[4] = target: T2, TbAdoMetDC (Trypanosoma brucei brucei, UniProt P50244); experiment: Rapid dilution assay for reversibility of inhibition; format: biochemical; conditions: 30 min with 36 μM inhibitor, then 100-fold dilution; pH 7.2
T2 sequence (P50244 86-370 limits assumed): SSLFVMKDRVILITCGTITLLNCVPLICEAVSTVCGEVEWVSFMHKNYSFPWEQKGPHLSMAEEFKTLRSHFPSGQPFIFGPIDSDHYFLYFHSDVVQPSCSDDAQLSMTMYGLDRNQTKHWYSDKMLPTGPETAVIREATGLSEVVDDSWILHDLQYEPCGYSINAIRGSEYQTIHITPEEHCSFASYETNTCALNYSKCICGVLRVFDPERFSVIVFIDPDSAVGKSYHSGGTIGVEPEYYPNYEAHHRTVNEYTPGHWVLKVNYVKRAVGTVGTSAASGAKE
Outline: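 Recombinant T. brucei AdoMetDC/prozyme was pre-equilibrated with test compound for 30 min. It was then diluted 100-fold, to a non-inhibitory level, into reaction buffer containing 50 μM S-adenosyl-L-methionine (~Km) to start the reaction. Aliquots were quenched every 5 min, and decarboxylated AdoMet was quantified by RapidFire–MS. Progress curves were compared with a vehicle control.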

[5] = tested on: prozyme protein levels in T. brucei cells; experiment: Western blot analysis of prozyme levels in treated T. brucei cells; format: cell-based; conditions: 24 h treatment at 1.5 × EC50
[6] = tested on: MDCKII-hMDR1 monolayer cells; experiment: MDCKII-hMDR1 monolayer BBB permeability assay ± Pgp inhibitor GF120918; format: in vitro ADME
[7] = target: T2, TbAdoMetDC; experiment: Inhibition modality: substrate titrations, Lineweaver–Burk analysis; format: biochemical; conditions: substrate titrations at four inhibitor concentrations
Outline: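 Recombinant T. brucei AdoMetDC/prozyme heterodimer. Product (decarboxylated AdoMet) formation was measured across varied S-adenosyl-L-methionine concentrations at four test-compound concentrations. Product was quantified by RapidFire–mass spectrometry. Final DMSO in enzyme assays was 2%. Substrate titrations were analysed by double-reciprocal Lineweaver–Burk plot to assign inhibition modality.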

[8] = target: T3, T. brucei AdoMetDC/prozyme (Trypanosoma brucei brucei, UniProt P50244); experiment: biochemical; conditions: pH 7.2, read-out: IC90 for TbAdoMetDC
T3 sequence (P50244 86-370 limits assumed): T2 sequence (P50244 86-370 limits assumed)

[9] = Metabolic stability in hepatic microsomes; format: in vitro ADME, male CD-1 mouse and mixed-gender human

| SMILES | EC50 [1] [µM] | IC50 [2] [µM] | selectivity ratio (HsIC50/TbIC50) [3] | recovery of enzyme activity after dilution of inhibitor (reversibility) [4] | prozyme protein level vs vehicle-only control [5] | Pgp-mediated efflux substrate [6] | modality of inhibition [7] | IC90 [8] [µM] | metabolic stability [9] |
| --- | --- | --- | --- | --- | --- | --- | --- | --- | --- |
| Cc1cc(Nc2cc(Cl)c(F)c(Cl)c2)nc(N)n1 [Compound 62, N^4-(3,5-Dichloro-4-fluorophenyl)-6-methylpyrimidine-2,4-diamine] | 4.8 | 160 | exceeded 100 | – | – | – | – | – | – |
| Cc1cc(Nc2cc(Cl)cc(Cl)c2)nc(N)n1 [Compound 7] | 5.6 | – | – | fully recovered | induced prozyme above the vehicle-only control levels | not a substrate of Pgp-mediated efflux | competitive inhibition | ~36 | poor metabolic stability |
